This note sets out measurements from ChEMBL document CHEMBL2417437, “A hit to lead discovery of novel N-methylated imidazolo-, pyrrolo-, and pyrazolo-pyrimidines as potent and selective mTOR inhibitors” (Bioorg Med Chem Lett, 2013).

The target in data set [1] is T1, Serine/threonine-protein kinase mTOR (Homo sapiens, UniProt P42345). In words: Inhibition of human recombinant mTOR (1360-2549) expressed in insect cells assessed as phosphorylation of recombinant (GFP)-4-EBP1 after 30 mins by LanthaScreen FRET assay. (In general: In TR-FRET formats the signal depends on donor and acceptor labels being close together.)
The target of data set [2] is Phosphatidylinositol 4,5-bisphosphate 3-kinase catalytic subunit alpha isoform (Homo sapiens, UniProt P42336). The data set is described as follows: Displacement of TAMRA-PIP3 from PI3Kalpha GRP-1 pleckstrin homology domain (unknown origin) assessed as formation of 3,4,5-inositoltriphosphate after 30 mins by fluorescence polarization assay.
Phosphatidylinositol 4,5-bisphosphate 3-kinase catalytic subunit alpha isoform, sequence (P42336 whole entry, the tested form may be a part, canonical isoform): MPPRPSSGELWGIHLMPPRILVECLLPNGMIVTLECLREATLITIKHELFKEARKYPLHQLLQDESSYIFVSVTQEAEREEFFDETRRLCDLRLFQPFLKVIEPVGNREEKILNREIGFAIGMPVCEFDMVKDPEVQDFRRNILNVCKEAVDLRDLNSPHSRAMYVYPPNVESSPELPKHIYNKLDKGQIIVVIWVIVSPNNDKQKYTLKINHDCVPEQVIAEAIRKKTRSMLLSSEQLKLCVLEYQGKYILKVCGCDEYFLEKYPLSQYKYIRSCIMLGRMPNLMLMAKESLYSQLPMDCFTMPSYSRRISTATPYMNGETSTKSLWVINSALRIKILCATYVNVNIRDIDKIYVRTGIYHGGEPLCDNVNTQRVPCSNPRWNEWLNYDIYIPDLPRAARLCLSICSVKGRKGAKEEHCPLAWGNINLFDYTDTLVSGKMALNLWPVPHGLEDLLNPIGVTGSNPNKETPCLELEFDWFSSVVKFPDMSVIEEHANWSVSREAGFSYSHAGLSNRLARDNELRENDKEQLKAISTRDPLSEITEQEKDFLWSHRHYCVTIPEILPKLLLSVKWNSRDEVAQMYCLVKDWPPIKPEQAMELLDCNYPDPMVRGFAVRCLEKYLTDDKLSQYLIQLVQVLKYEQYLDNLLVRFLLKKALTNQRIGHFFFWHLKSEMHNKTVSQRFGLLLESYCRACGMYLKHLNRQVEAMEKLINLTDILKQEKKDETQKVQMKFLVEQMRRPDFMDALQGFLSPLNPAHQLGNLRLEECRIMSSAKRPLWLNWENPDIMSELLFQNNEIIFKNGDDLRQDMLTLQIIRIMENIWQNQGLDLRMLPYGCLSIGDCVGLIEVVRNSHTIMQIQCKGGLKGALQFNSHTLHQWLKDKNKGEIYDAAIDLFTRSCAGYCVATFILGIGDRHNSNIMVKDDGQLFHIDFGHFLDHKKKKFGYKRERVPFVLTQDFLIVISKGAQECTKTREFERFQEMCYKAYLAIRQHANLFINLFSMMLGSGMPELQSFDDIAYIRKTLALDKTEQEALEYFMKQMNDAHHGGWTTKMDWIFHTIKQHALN
Data set [3] concerns the target T2, Phosphatidylinositol 4,5-bisphosphate 3-kinase catalytic subunit delta isoform (Homo sapiens, UniProt O00329).
T2 sequence (O00329 whole entry): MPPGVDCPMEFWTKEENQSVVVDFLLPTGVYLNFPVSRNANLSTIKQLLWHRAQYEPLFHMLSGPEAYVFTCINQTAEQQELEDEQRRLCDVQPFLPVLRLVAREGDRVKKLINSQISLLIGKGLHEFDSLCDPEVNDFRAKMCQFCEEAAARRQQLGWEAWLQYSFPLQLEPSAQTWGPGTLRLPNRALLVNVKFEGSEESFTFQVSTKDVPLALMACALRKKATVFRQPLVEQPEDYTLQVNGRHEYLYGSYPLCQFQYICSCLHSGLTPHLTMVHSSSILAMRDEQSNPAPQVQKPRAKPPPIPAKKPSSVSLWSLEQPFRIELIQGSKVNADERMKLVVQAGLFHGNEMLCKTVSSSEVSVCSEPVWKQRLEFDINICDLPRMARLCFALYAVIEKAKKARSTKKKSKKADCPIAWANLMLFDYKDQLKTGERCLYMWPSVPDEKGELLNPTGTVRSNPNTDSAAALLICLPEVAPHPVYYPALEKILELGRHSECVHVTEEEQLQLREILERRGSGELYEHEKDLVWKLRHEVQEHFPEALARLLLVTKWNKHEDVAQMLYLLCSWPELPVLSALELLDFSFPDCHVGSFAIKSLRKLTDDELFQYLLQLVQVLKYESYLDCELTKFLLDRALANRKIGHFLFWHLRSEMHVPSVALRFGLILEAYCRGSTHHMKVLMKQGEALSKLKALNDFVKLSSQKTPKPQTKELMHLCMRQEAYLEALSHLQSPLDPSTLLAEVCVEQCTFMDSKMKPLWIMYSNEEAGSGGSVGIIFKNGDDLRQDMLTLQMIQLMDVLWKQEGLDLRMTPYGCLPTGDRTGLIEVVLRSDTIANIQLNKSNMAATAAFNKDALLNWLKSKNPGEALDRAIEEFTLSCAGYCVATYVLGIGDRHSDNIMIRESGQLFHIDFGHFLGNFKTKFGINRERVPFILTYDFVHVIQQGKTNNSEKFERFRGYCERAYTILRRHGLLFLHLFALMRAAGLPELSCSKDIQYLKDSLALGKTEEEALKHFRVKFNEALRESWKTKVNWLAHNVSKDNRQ
In words: Displacement of TAMRA-PIP3 from PI3Kdelta GRP-1 pleckstrin homology domain (unknown origin) assessed as formation of 3,4,5-inositoltriphosphate after 30 mins by fluorescence polarization assay.

Data set [4] deals with T1, Serine/threonine-protein kinase mTOR. In words: Inhibition of mTOR in PTEN deficient human PC3 cells assessed as inhibition of Akt phosphorylation at Ser473. Format: cell-based, PC-3.
A further data set has as its system PC-3. In words: Antiproliferative activity against PTEN deficient human PC3 cells assessed as cell viability after 3 days by CellTiter-Glo assay. Format: functional, cell-based. As to conditions: PC-3, 72 h. A digest of the protocol:
(§1)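 Three-day cell viability assay in PTEN-null NCI-PC3 prostate carcinoma cells and in MCF7 neo/HER2 cells, read as antiproliferative activity.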

A further data set concerns MCF7. In words: Antiproliferative activity against human MCF7 cells expressing neo/Her2 assessed as cell viability after 3 days by CellTiter-Glo assay. Format: functional, cell-based. As to conditions: MCF7, 72 h. An outline of the steps: as §1
Data set [5] deals with T1, Serine/threonine-protein kinase mTOR. In words: Inhibition of mTOR in PTEN deficient human PC3 cells assessed as inhibition of p70S6K phosphorylation. Format: cell-based, PC-3.
Data set [6] in a line: Oral bioavailability in mouse at 25 mg/kg. Format: ADME, organism-based. As to conditions: in vivo. A digest of the protocol: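 Mice were given a 25 mg/kg oral dose as a suspension in MCT. Bioavailability was reported as %F.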
The nature of data set [7]: Volume of distribution at steady state in iv dosed mouse. Format: ADME, organism-based. As to conditions: in vivo, read-out: Vdss.
A short description of data set [8]: Apparent permeability across basolateral to apical side in MDCK cells. As to conditions: dog. Format: ADME, cell-based, Canis lupus familiaris.
The nature of data set [9]: Plasma clearance in iv dosed mouse. Format: ADME, organism-based.
The nature of data set [10]: Efflux ratio of apparent permeability in MDCK cells. Format: ADME, cell-based, Canis lupus familiaris. As to conditions: dog.
For data set [11], the species on record is Homo sapiens. The data set is described as follows: Selectivity ratio of IC50 for PI3Kalpha (unknown origin) to Ki for human recombinant mTOR (1360-2549). A digest of the protocol:
(§2)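 Ratio of two biochemical values. The PI3K IC50 (PI3Kα or PI3Kδ) comes from a fluorescence polarization kinase assay. The mTOR Ki comes from a LanthaScreen FRET assay on the recombinant mTOR kinase domain. Each value is from at least two separate determinations, with typical variation under 30%.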

The species entered for data set [12] is Homo sapiens. The data set is described as follows: Selectivity ratio of IC50 for PI3Kdelta (unknown origin) to Ki for human recombinant mTOR (1360-2549). A digest of the protocol: as §2
Data set [13] addresses T1, Serine/threonine-protein kinase mTOR. The data set is described as follows: Inhibition of mTOR (unknown origin).

With `CCNC(=O)Nc1ccc(-c2nc(N3CCOC[C@@H]3C)c3nc(C(C)(C)O)n(C)c3n2)cc1`, the Ki – broadly, the dissociation constant of the complex between target and ligand, obtained from inhibition or displacement – in [1] was found to be 7 nM; in data set [2] it was 390 nM; in data set [3], 490 nM.

As to `CCNC(=O)Nc1ccc(-c2nc(N3CCOC[C@@H]3CC)c3c(ccn3C)n2)cc1`, the results for the Ki in data set [1], in data set [2] and in data set [3] were 6 nM, greater than 10000 nM and greater than 10000 nM, respectively. Also, the IC50 (as a rule, the concentration needed to halve the response being measured) in data set [4] worked out at 11 nM; in [5], 40 nM. Moreover, the values for the EC50 with PC-3 and with MCF7 were 280 nM and 420 nM, respectively.

In the case of `CCNC(=O)Nc1ccc(-c2nc(N3CCOC[C@@H]3C)c3c(cnn3C)n2)cc1`, the Ki in [1] was 8 nM; in [2] it was greater than 10000 nM; in data set [3], greater than 10000 nM. Further, the bioavailability (as a rule, dose-corrected exposure relative to a reference, in per cent) in data set [6] amounted to 4.4%. Further, the Vd in [7] is 0.36 L/kg. Besides, in [8], the Papp B→A (in general, how fast a substance crosses the layer from the basolateral side) is 8.6 ×10⁻⁶ cm/s. Also, the IC50 in data set [4] was determined as 8 nM; in data set [5], 47 nM. Further, the clearance – broadly, the rate of elimination divided by the concentration – in data set [9] is 13 mL/min/kg. For the same compound, the results for the EC50 in the data set with PC-3 and in the data set with MCF7 were 420 nM and 760 nM, respectively. The efflux ratio – broadly, the permeability from basolateral to apical divided by that in the opposite direction, in the common usage – in data set [10] worked out at 0.55.

Consider `CCNC(=O)Nc1ccc(-c2nc(N3CCOC[C@@H]3C)c3c(n2)nc(C(C)(C)O)n3C)cc1`, for which the figures for the Ki in [2] and in data set [3] were 7000 nM and 7300 nM, respectively.

Consider `CCNC(=O)Nc1ccc(-c2nc(N3CCOC[C@@H]3C)c3c(ccn3C)n2)cc1`, for which the Ki in [1] was 19 nM; in [2], greater than 10000 nM; in data set [3] it was greater than 10000 nM. The IC50 stood at 77 nM in data set [4] and 110 nM in data set [5]. The results for the EC50 in the data set on PC-3 and in the data set on MCF7 were 1900 nM and 9000 nM, respectively.

Regarding `CCNC(=O)Nc1ccc(-c2nc(N3C[C@@H]4C[C@H]3CO4)c3c(cnn3C)n2)cc1`, the Ki in [1] was 28 nM; in [2], 5140 nM; in data set [3], 5150 nM. For the same compound, the values for the IC50 in data set [4] and in data set [5] were 340 nM and 270 nM, respectively. For the same compound, the EC50 (in general, the concentration needed to bring the measured effect to its halfway point) in the data set with PC-3 was 2900 nM; with MCF7 it was 1700 nM.

As for `CCNC(=O)Nc1ccc(-c2nc(N3CCOC[C@H]3C)c3c(ncn3C)n2)cc1`, the IC50 was determined as 5800 nM in data set [2] and 4000 nM in data set [3].

Take `CCNC(=O)Nc1ccc(-c2nc(N3CCCOCC3)c3c(ncn3C)n2)cc1`: the IC50 was 6400 nM in data set [2], 7200 nM in data set [4], 8900 nM in data set [5] and 7300 nM in data set [3]. In addition, the figures for the Ratio in the data set filed under Homo sapiens [11] and in the data set listed under Homo sapiens [12] were 53 and 61, respectively.

`CCNC(=O)Nc1ccc(-c2nc(N3CCOC[C@@H]3C)c3nc(C(C)(C)O)n(CCO)c3n2)cc1`: the Ki came out at 9.5 nM in data set [1], 190 nM in [2], 9 nM in data set [13] and 160 nM in data set [3].

For `CCNC(=O)Nc1ccc(-c2nc(N3CCOC[C@@H]3C)c3c(ncn3C)n2)cc1`, the Ki in [2] and in data set [3] was greater than 10000 nM in each case. Besides, the EC50 with PC-3 came out at 290 nM; in the data set on MCF7 it was 1300 nM.

In the case of `CCNC(=O)Nc1ccc(-c2nc(N3CCOC[C@@H]3C)c3c(ncn3CC)n2)cc1`, the inhibition constant Ki in data set [2] and in data set [3] was greater than 10000 nM throughout.

As for `CCNC(=O)Nc1ccc(-c2nc(N3CCOC[C@@H]3C)c3ncn(C)c3n2)cc1`, the Ki in data set [1] turned out to be 12 nM; in [2], 370 nM; in [3] it was 890 nM.

Take `CC(C)(O)c1nc2c(N3CCOCC3)nc(-c3cnc(N)nc3)nc2n1CCO`: the Ki in data set [2] worked out at 2 nM; in [13] it was 72 nM; in [3], 4 nM.

For the compound `CCNC(=O)Nc1ccc(-c2nc(N3CCOCC3)c3c(ncn3C)n2)cc1`, in data set [1], the inhibition constant Ki is 150 nM.

For the compound `CCNC(=O)Nc1ccc(-c2nc(N3CCOC[C@@H]3C)c3ncn(CC)c3n2)cc1`, the values for the Ki in data set [1], in data set [2] and in [3] were 8 nM, 380 nM and 630 nM, respectively.

For the compound `CCNC(=O)Nc1ccc(-c2nc(N3CCOC[C@@H]3CC)c3c(ncn3C)n2)cc1`, the IC50 in data set [2] was greater than 10000 nM; in data set [4], 69 nM; in [5], 153 nM; in data set [3], greater than 10000 nM. Also, the Ratio in the data set filed under Homo sapiens [11] and in the data set listed under Homo sapiens [12] was greater than 2600 throughout. For the same compound, the EC50 in the data set with PC-3 amounted to 737 nM; in the data set on MCF7 it was 518 nM.

With `CCNC(=O)Nc1ccc(-c2nc(N3CCOC[C@@H]3CC)c3c(cnn3C)n2)cc1`, the figures for the Ki in [1], in data set [2] and in [3] were 1 nM, 3400 nM and greater than 10000 nM, respectively. For the same compound, the IC50 in [4] is 8 nM; in data set [5], 15 nM. Moreover, the EC50 was determined as 130 nM with PC-3 and 260 nM with MCF7.

On to `CCNC(=O)Nc1ccc(-c2nc(N3CCOC[C@@H]3CC)c3c(n2)c(C)nn3C)cc1`, for which the Ki in data set [2] was 5800 nM; in data set [3] it was greater than 10000 nM. The IC50 in data set [4] was 4 nM; in data set [5], 8 nM. Further, the values for the EC50 in the data set with PC-3 and in the data set on MCF7 were 86 nM and 160 nM, respectively.
